Results from ChEMBL document CHEMBL4346673, “Synthesis and biological evaluation of pyridazinone derivatives as selective COX-2 inhibitors and potential anti-inflammatory agents” (Eur J Med Chem, 2019).

Legend:
[1] = target: Prostaglandin G/H synthase 1 (Homo sapiens, UniProt P23219); assay: Inhibition of human COX1 assessed as reduction in PGF2alpha production using arachidonic acid as substrate preincubated with enzyme for 10 mins followed by substrate addition by ELISA; type: single protein
[2] = test system: Rattus norvegicus; assay: Antiinflammatory activity against carrageenan-induced albino Sprague-Dawley rat paw edema model assessed as paw diameter at 10 mg/kg, po pretreated for 1 hr followed by carrageenan challenge and measured immediately after carrageenan injection (reference value: 3.46 +/- 0.08 mm); type: functional
[3] = test system: Rattus norvegicus; assay: Antiinflammatory activity against carrageenan-induced albino Sprague-Dawley rat paw edema model assessed as paw diameter at 10 mg/kg, po pretreated for 1 hr followed by carrageenan challenge and measured at 1 hr post-carrageenan injection (reference value: 4.51 +/- 0.09 mm); type: functional
[4] = test system: Rattus norvegicus; assay: Antiinflammatory activity against carrageenan induced albino Sprague-Dawley rat paw edema model assessed as paw edema at 10 mg/kg, po pretreated for 1 hr followed by carrageenan challenge and measured at 1 hr post-carrageenan injection (reference value: 30.3%); type: functional
[5] = test system: Rattus norvegicus; assay: Antiinflammatory activity against carrageenan induced albino Sprague-Dawley rat paw edema model assessed as paw diameter at 10 mg/kg, po pretreated for 1 hr followed by carrageenan challenge and measured at 2 hrs post-carrageenan injection (reference value: 4.72 +/- 0.08 mm); type: functional
[6] = test system: Rattus norvegicus; assay: Antiinflammatory activity against carrageenan-induced albino Sprague-Dawley rat paw edema model assessed as paw edema at 10 mg/kg, po pretreated for 1 hr followed by carrageenan challenge and measured at 2 hrs post-carrageenan injection (reference value: 36.4%); type: functional
[7] = test system: Rattus norvegicus; assay: Antiinflammatory activity against carrageenan induced albino Sprague-Dawley rat paw edema model assessed as paw diameter at 10 mg/kg, po pretreated for 1 hr followed by carrageenan challenge and measured at 3 hrs post-carrageenan injection (reference value: 4.79 +/- 0.1 mm); type: functional
[8] = test system: Rattus norvegicus; assay: Antiinflammatory activity against carrageenan induced albino Sprague-Dawley rat paw edema model assessed as paw edema at 10 mg/kg, po pretreated for 1 hr followed by carrageenan challenge and measured at 3 hrs post-carrageenan injection (reference value: 38.4%); type: functional
[9] = test system: Rattus norvegicus; assay: Antiinflammatory activity against carrageenan induced albino Sprague-Dawley rat paw edema model assessed as paw diameter at 10 mg/kg, po pretreated for 1 hr followed by carrageenan challenge and measured at 4 hrs post-carrageenan injection (reference value: 4.88 +/- 0.1 mm); type: functional
[10] = test system: Rattus norvegicus; assay: Antiinflammatory activity against carrageenan induced albino Sprague-Dawley rat paw edema model assessed as paw edema at 10 mg/kg, po pretreated for 1 hr followed by carrageenan challenge and measured at 4 hrs post-carrageenan injection (reference value: 41%); type: functional
[11] = Ulcerogenicity in albino rat assessed as gastric lesions at 10 mg/kg, po administered as single dose after 18 hrs of starvation challenge and measured after 4 hrs; type: toxicity, organism-based; conditions: in vivo
Summary of the method: (§1)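 Adult male albino rats fasted 18 h, then dosed orally at 10 mg/kg (saline control, reference drugs); six rats per group. Killed 4 h after treatment. Stomachs removed and examined macroscopically for hyperemia, single or multiple lesions, erosion, ulcer or perforation. Number of ulcers and occurrence of hyperemia recorded.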

[12] = Ulcerogenicity in albino rat assessed as mild hyperemia without ulceration at 10 mg/kg, po administered as single dose after 18 hrs of starvation challenge and measured after 4 hrs; type: toxicity, organism-based; conditions: in vivo; summary of the method: as §1
[13] = Ulcerogenicity in albino rat assessed as severity of gastric lesions at 10 mg/kg, po administered as single dose after 18 hrs of starvation challenge and measured after 4 hrs; type: toxicity, organism-based; conditions: in vivo; summary of the method: as §1

Chain of Prostaglandin G/H synthase 1 (P23219 whole entry): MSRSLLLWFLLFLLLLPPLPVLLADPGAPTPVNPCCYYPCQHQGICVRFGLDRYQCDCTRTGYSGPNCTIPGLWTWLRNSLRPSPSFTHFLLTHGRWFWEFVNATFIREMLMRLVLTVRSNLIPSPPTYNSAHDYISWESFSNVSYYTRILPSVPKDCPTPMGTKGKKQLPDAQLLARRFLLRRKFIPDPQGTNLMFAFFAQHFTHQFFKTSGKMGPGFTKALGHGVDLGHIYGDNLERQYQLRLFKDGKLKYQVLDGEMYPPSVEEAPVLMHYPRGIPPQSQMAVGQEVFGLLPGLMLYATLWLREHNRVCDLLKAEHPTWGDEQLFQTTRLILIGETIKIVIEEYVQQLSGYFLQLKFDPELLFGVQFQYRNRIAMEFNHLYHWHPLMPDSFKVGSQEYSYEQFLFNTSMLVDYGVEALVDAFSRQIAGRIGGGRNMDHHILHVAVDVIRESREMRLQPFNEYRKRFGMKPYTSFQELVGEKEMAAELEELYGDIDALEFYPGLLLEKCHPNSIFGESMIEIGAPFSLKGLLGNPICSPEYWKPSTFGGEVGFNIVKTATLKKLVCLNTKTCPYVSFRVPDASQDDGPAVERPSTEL

`Cc1cccc(/C=C/C2=NNC(=O)CC2)c1` showed an IC50 [1] of 450 nM, an Activity [2] of 3.51 mm and an Activity [3] of 3.99 mm. The Activity [4] was 13.6%, the Activity [5] was 3.92 mm and the Activity [6] was 11.6%. It also gave an Activity [7] of 3.84 mm, an Activity [8] of 10.2% and an Activity [9] of 3.8 mm. For the same compound, the Activity [10] was 8.2%, the UI [11] was 0.2 and the Activity [12] was “Toxic”. For the same compound, the UI [13] was 0.4.

`Cc1cccc(/C=C/c2ccc(=O)[nH]n2)c1` showed an IC50 [1] of 370 nM, an Activity [2] of 3.55 mm and an Activity [3] of 3.96 mm. It also gave an Activity [4] of 11.5%, an Activity [5] of 3.86 mm and an Activity [6] of 8.7%. It also gave an Activity [7] of 3.84 mm, an Activity [8] of 8.1% and an Activity [9] of 3.82 mm. For the same compound, the Activity [10] was 7.6%, the UI [11] was 0 and the UI [13] was 0.

With `COc1ccccc1/C=C/C1=NN(c2ccc(F)cc2)C(=O)CC1` the IC50 [1] was 540 nM.

`COc1ccccc1/C=C/c1ccc(=O)[nH]n1` gave an IC50 [1] of 530 nM.

For `COc1ccccc1/C=C/c1ccc(=O)n(-c2ccc(F)cc2)n1`, the IC50 [1] was 700 nM, the Activity [2] was 3.59 mm and the Activity [3] was 3.97 mm. It also gave an Activity [4] of 10.5%, an Activity [5] of 3.93 mm and an Activity [6] of 9.4%. It also gave an Activity [7] of 3.88 mm, an Activity [8] of 8% and an Activity [9] of 3.85 mm. It also gave an Activity [10] of 7.2%, a UI [11] of 0 and a UI [13] of 0.

For `COc1ccccc1/C=C/c1ccc(=O)n(-c2ccccc2)n1`, the IC50 [1] was 460 nM.

`COc1ccccc1/C=C/C1=NNC(=O)CC1` gave an IC50 [1] of 270 nM.

With `O=C1CCC(/C=C/c2cccnc2)=NN1` the IC50 [1] was 750 nM, the Activity [2] was 3.53 mm and the Activity [3] was 3.92 mm. It also gave an Activity [4] of 11%, an Activity [5] of 3.86 mm and an Activity [6] of 9.3%. The Activity [7] was 3.81 mm, the Activity [8] was 7.9% and the Activity [9] was 3.78 mm. It also gave an Activity [10] of 7%, a UI [11] of 0 and a UI [13] of 0.

For `Cc1cccc(/C=C/C2=NN(c3ccc(F)cc3)C(=O)CC2)c1`, the IC50 [1] was 210 nM.

Work on `COc1ccccc1/C=C/C1=NN(c2ccccc2)C(=O)CC1` yielded an IC50 [1] of 390 nM.

With `Cc1cccc(/C=C/c2ccc(=O)n(-c3ccc(F)cc3)n2)c1` the IC50 [1] was 240 nM.

Compound `Cc1ccc(-c2cc(C(F)(F)F)nn2-c2ccc(S(N)(=O)=O)cc2)cc1` [CELECOXIB] has an Activity [2] of 3.48 mm, an Activity [3] of 3.93 mm and an Activity [4] of 12.9%. For the same compound, the Activity [5] was 3.88 mm, the Activity [6] was 11.4% and the Activity [7] was 3.83 mm. It also gave an Activity [8] of 10%, an Activity [9] of 3.78 mm and an Activity [10] of 8.6%. It also gave a UI [11] of 2.7 and a UI [13] of 6.2.

With `COc1ccc2c(c1)c(CC(=O)O)c(C)n2C(=O)c1ccc(Cl)cc1` [INDOMETHACIN] the Activity [2] was 3.49 mm, the Activity [3] was 3.92 mm and the Activity [4] was 12.3%. It also gave an Activity [5] of 3.85 mm, an Activity [6] of 10.3% and an Activity [7] of 3.81 mm. For the same compound, the Activity [8] was 9.4%, the Activity [9] was 3.73 mm and the Activity [10] was 8%. For the same compound, the UI [11] was 8.3 and the UI [13] was 12.4.
